Laboratory results taken from PubChem BioAssay AID1736 (Vanderbilt High Throughput Screening Facility, 2009).
Records with an inconclusive call do not appear. Activity calls are given as the source filed them.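 How the source made its calls: active means dose curve converging in at least two of three replicates, whether well supported or a less certain trend; inactive means fewer than two replicates with a converged curve.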

Target: Solute carrier family 12 member 5 (Homo sapiens) (UniProt Q9H2X9)
Experiment: concentration-response of KCC2 transport modulators – cell-based, HEK293 KCC2, FluoZin-2 fluorescence, dose response (AID 1736)
Settings: HEK293-KCC2 thallium flux
Procedure, shortened: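 Material: KCC2-expressing HEK cells; Reagent: thallium-containing stimulus buffer for thallium flux; Read-out: EC50 from normalized 10–20 s fluorescence slope; Compound: 11 points, 3-fold steps from 30 µM; Detection: FluoZin-2 AM fluorescence (0.5 µM dye), 480/540 nm, 1 Hz imaging; Repeats: triplicate, replicates fitted individually.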

Sequence of Solute carrier family 12 member 5 (Homo sapiens) (Q9H2X9 whole entry, looked up): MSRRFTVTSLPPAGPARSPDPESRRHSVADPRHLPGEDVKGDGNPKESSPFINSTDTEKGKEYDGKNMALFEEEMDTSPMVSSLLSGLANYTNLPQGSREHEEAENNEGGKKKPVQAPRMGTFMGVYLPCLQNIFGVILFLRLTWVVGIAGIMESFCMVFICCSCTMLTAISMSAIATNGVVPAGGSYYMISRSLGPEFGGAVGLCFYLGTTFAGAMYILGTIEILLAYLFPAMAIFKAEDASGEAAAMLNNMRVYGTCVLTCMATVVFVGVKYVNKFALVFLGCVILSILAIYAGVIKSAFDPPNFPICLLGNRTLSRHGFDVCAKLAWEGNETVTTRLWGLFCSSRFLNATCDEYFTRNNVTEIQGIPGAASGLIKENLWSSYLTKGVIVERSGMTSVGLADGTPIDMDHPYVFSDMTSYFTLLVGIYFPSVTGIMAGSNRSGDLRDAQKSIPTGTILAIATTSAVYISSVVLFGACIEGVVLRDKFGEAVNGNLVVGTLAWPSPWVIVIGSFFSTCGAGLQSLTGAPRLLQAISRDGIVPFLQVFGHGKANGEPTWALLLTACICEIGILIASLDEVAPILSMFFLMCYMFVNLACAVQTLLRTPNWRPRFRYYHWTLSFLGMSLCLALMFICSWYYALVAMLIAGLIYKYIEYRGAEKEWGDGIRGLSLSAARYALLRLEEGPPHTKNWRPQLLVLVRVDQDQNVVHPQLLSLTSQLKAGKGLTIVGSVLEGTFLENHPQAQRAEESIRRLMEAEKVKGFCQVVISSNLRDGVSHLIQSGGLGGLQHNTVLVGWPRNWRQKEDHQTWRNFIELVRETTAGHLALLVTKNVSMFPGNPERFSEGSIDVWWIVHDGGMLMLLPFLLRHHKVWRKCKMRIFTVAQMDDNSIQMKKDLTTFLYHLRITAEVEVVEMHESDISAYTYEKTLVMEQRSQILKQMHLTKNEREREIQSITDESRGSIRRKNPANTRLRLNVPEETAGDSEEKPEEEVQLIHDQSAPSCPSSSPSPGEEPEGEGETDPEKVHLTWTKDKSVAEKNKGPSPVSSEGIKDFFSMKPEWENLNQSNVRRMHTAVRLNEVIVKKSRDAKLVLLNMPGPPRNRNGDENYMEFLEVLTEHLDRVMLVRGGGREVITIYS

EC50	SMILES
inactive	Cc1cccc(NC(=S)N=Nc2c(O)n(CN3CCOCC3)c3ccccc23)c1C
117 nM	O=C(Nn1c(O)c(C=C2N=c3ccccc3=N2)sc1=S)c1ccccc1Cl
inactive	C/C(=N\NC(=O)c1ccc(Br)cc1)C1C(=O)c2ccccc2C1=O
508 nM	COc1ccccc1NC(=S)N=Nc1c(O)[nH]c2ccc(Br)cc12
inactive	N#CC1=C(N)NC(SCc2ccccc2)=C(C#N)C12CCCCC2
inactive	O=C(Nn1c(O)c(C=C2N=c3ccccc3=N2)sc1=S)c1ccccc1
inactive	Cc1ccc(/C=C2\SC(=S)N(/N=C/c3cc([N+](=O)[O-])ccc3O)C2=O)o1
427 nM	NC(=S)N=Nc1c(O)n(Cc2ccccc2)c2ccccc12
67.7 nM	O=C1C2Sc3[nH]c(=O)sc3C(c3ccccc3)C2C(=O)N1c1ccccc1 (centres undefined)
